Activity calls are given as the source filed them. No cut-off for these calls is given here.
Tests used:
Mus musculus [1] = experiment: Anticonvulsant activity in CF1 albino mouse assessed as inhibition of subcutaneous pentylenetetrazole-induced seizures at 30 mg/kg, ip after 0.5 hrs; assay type: functional, organism-based; design: dose 30 mg/kg
In short: (§1)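 Adult male CF no. 1 albino mice (18-25 g) dosed ip with compound suspended in 0.5% methylcellulose (0.01 mL/g). Convulsant: pentylenetetrazol dissolved in 0.9% saline as a 0.85% solution for mice, given subcutaneously.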

Mus musculus [2] = experiment: Anticonvulsant activity in CF1 albino mouse assessed as inhibition of subcutaneous pentylenetetrazole-induced seizures at 100 mg/kg, ip after 0.5 hrs; assay type: functional, organism-based; design: dose 100 mg/kg; in short: as §1
Mus musculus [3] = experiment: Anticonvulsant activity in CF1 albino mouse assessed as inhibition of subcutaneous pentylenetetrazole-induced seizures at 300 mg/kg, ip after 0.5 hrs; assay type: functional, organism-based; design: dose 300 mg/kg; in short: as §1
Mus musculus [4] = experiment: Anticonvulsant activity in CF1 albino mouse assessed as inhibition of subcutaneous pentylenetetrazole-induced seizures at 30 mg/kg, ip after 4 hrs; assay type: functional, organism-based; design: dose 30 mg/kg; in short: as §1
Mus musculus [5] = experiment: Anticonvulsant activity in CF1 albino mouse assessed as inhibition of subcutaneous pentylenetetrazole-induced seizures at 100 mg/kg, ip after 4 hrs; assay type: functional, organism-based; design: dose 100 mg/kg; in short: as §1
Mus musculus [6] = experiment: Teratogenic effect in SWV mouse assessed as resorptions at 486 mg/kg, ip administered on morning of day 8 of gestation; assay type: toxicity, organism-based; design: dose 486 mg/kg, route intraperitoneal; settings: in vivo
In short: (§2)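 SWV inbred mice: two-month-old nulligravid females mated overnight with males and checked for vaginal plugs next morning; gestation onset taken as 10 p.m. the previous night. On gestation day 8.5 each dam got one ip injection, 0.55–2.7 mmol/kg, in 25% aqueous Cremophor EL (vehicle controls dosed alike), 10 μL/g body weight. Litters and implants tallied; resorptions and live fetuses reported as counts with percentages.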

Mus musculus [7] = experiment: Teratogenic effect in SWV mouse assessed as resorptions at 294 mg/kg, ip administered on morning of day 8 of gestation; assay type: toxicity, organism-based; design: dose 294 mg/kg, route intraperitoneal; settings: in vivo; in short: as §2
Mus musculus [8] = experiment: Teratogenic effect in SWV mouse assessed as resorptions at 148 mg/kg, ip administered on morning of day 8 of gestation; assay type: toxicity, organism-based; design: dose 148 mg/kg, route intraperitoneal; settings: in vivo; in short: as §2
Mus musculus [9] = experiment: Teratogenic effect in SWV mouse assessed as fetuses with neural tube deffects at 486 mg/kg, ip administered on morning of day 8 of gestation; assay type: toxicity, organism-based; design: dose 486 mg/kg, route intraperitoneal; settings: in vivo
In short: (§3)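 Two-month-old nulligravid SWV females were mated overnight and checked for vaginal plugs the next morning; gestation onset was set at 10 p.m. the previous night. On gestation day 8.5, each dam received a single ip injection (0.55-2.7 mmol/kg range) or vehicle (25% aqueous Cremophor EL) at 10 μL/g body weight. Litters were scored for implants, resorptions, live and dead fetuses, and fetuses with neural tube defects.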

Mus musculus [10] = experiment: Teratogenic effect in SWV mouse assessed as fetuses with neural tube deffects at 294 mg/kg, ip administered on morning of day 8 of gestation; assay type: toxicity, organism-based; design: dose 294 mg/kg, route intraperitoneal; settings: in vivo; in short: as §3
Mus musculus [11] = experiment: Teratogenic effect in SWV mouse assessed as fetuses with neural tube deffects at 148 mg/kg, ip administered on morning of day 8 of gestation; assay type: toxicity, organism-based; design: dose 148 mg/kg, route intraperitoneal; settings: in vivo; in short: as §3
Mus musculus [12] = experiment: Teratogenic effect in SWV mouse assessed as live fetuses at 486 mg/kg, ip administered on morning of day 8 of gestation; assay type: toxicity, organism-based; design: dose 486 mg/kg, route intraperitoneal; settings: in vivo; in short: as §2
Mus musculus [13] = experiment: Teratogenic effect in SWV mouse assessed as live fetuses at 294 mg/kg, ip administered on morning of day 8 of gestation; assay type: toxicity, organism-based; design: dose 294 mg/kg, route intraperitoneal; settings: in vivo; in short: as §3
Mus musculus [14] = experiment: Teratogenic effect in SWV mouse assessed as live fetuses at 148 mg/kg, ip administered on morning of day 8 of gestation; assay type: toxicity, organism-based; design: dose 148 mg/kg, route intraperitoneal; settings: in vivo; in short: as §3
Mus musculus [15] = experiment: Anticonvulsant activity in CF1 albino mouse assessed as inhibition of maximal electroshock-induced seizures at 30 mg/kg, ip after 0.5 hrs; assay type: functional, organism-based; design: dose 30 mg/kg
In short: (§4)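 Test compounds suspended in 0.5% methylcellulose and given ip to adult male CF no. 1 albino mice (18-25 g) at 0.01 mL/g body weight before maximal electroshock challenge.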

Mus musculus [16] = experiment: Anticonvulsant activity in CF1 albino mouse assessed as inhibition of maximal electroshock-induced seizures at 100 mg/kg, ip after 0.5 hrs; assay type: functional, organism-based; design: dose 100 mg/kg; in short: as §4
Mus musculus [17] = experiment: Anticonvulsant activity in CF1 albino mouse assessed as inhibition of maximal electroshock-induced seizures at 300 mg/kg, ip after 0.5 hrs; assay type: functional, organism-based; design: dose 300 mg/kg; in short: as §4
Mus musculus [18] = experiment: Anticonvulsant activity in CF1 albino mouse assessed as inhibition of maximal electroshock-induced seizures at 30 mg/kg, ip after 4 hrs; assay type: functional, organism-based; design: dose 30 mg/kg; in short: as §4
Mus musculus [19] = experiment: Anticonvulsant activity in CF1 albino mouse assessed as inhibition of maximal electroshock-induced seizures at 100 mg/kg, ip after 4 hrs; assay type: functional, organism-based; design: dose 100 mg/kg; in short: as §4
Mus musculus [20] = experiment: Anticonvulsant activity in CF1 albino mouse assessed as inhibition of maximal electroshock-induced seizures at 300 mg/kg, ip after 4 hrs; assay type: functional, organism-based; design: dose 300 mg/kg; in short: as §4
Mus musculus [21] = experiment: Anticonvulsant activity in CF1 albino mouse assessed as inhibition of subcutaneous pentylenetetrazole-induced seizures at 300 mg/kg, ip after 4 hrs; assay type: functional, organism-based; design: dose 300 mg/kg; in short: as §1
Mus musculus [22] = experiment: Neurotoxicity in CF1 albino mouse assessed as motor impairment at 30 mg/kg, ip after 0.5 hrs; assay type: toxicity, organism-based; design: dose 30 mg/kg, route intraperitoneal; settings: in vivo
Mus musculus [23] = experiment: Neurotoxicity in CF1 albino mouse assessed as motor impairment at 100 mg/kg, ip after 0.5 hrs; assay type: toxicity, organism-based; design: dose 100 mg/kg, route intraperitoneal; settings: in vivo
Mus musculus [24] = experiment: Neurotoxicity in CF1 albino mouse assessed as motor impairment at 300 mg/kg, ip after 0.5 hrs; assay type: toxicity, organism-based; design: dose 300 mg/kg, route intraperitoneal; settings: in vivo
Mus musculus [25] = experiment: Neurotoxicity in CF1 albino mouse assessed as motor impairment at 30 mg/kg, ip after 4 hrs; assay type: toxicity, organism-based; design: dose 30 mg/kg, route intraperitoneal; settings: in vivo
Mus musculus [26] = experiment: Neurotoxicity in CF1 albino mouse assessed as motor impairment at 100 mg/kg, ip after 4 hrs; assay type: toxicity, organism-based; design: dose 100 mg/kg, route intraperitoneal; settings: in vivo
Mus musculus [27] = experiment: Neurotoxicity in CF1 albino mouse assessed as motor impairment at 300 mg/kg, ip after 4 hrs; assay type: toxicity, organism-based; design: dose 300 mg/kg, route intraperitoneal; settings: in vivo
Rattus norvegicus [28] = species: Rattus norvegicus; experiment: Protective index, ratio of TD50 for rat to ED50 for maximal electroshock-induced rat seizure model
Rattus norvegicus [29] = experiment: Neurotoxicity in Sprague-Dawley rat assessed as motor impairment at 30 mg/kg, po after 0.25 to 4 hrs; settings: in vivo
Rattus norvegicus [30] = experiment: Anticonvulsant activity in po dosed rat assessed as inhibition of maximal electroshock-induced seizures
Rattus norvegicus [31] = experiment: Anticonvulsant activity in Sprague-Dawley rat assessed as inhibition of maximal electroshock-induced seizures at 30 mg/kg, po after 1 hr
Rattus norvegicus [32] = experiment: Anticonvulsant activity in Sprague-Dawley rat assessed as inhibition of maximal electroshock-induced seizures at 30 mg/kg, po after 2 hrs
Rattus norvegicus [33] = experiment: Anticonvulsant activity in Sprague-Dawley rat assessed as inhibition of maximal electroshock-induced seizures at 30 mg/kg, po after 4 hrs
Rattus norvegicus [34] = experiment: Anticonvulsant activity in Sprague-Dawley rat assessed as inhibition of maximal electroshock-induced seizures at 30 mg/kg, po after 30 mins

CCC(C)CC(=O)Nc1ccc(S(N)(=O)=O)cc1 (centres undefined)
Activity (Mus musculus [1]): inactive | Activity (Mus musculus [2]): inactive | Activity (Mus musculus [3]): inactive | Activity (Mus musculus [4]): inactive | Activity (Mus musculus [5]): inactive | Activity (Mus musculus [6]): 68% | Activity (Mus musculus [7]): 32.5% | Activity (Mus musculus [8]): 10.6% | Activity (Mus musculus [9]): 9.4% | Activity (Mus musculus [10]): 9.9% | Activity (Mus musculus [11]): 1.1% | Activity (Mus musculus [12]): 32% | Activity (Mus musculus [13]): 67.5% | Activity (Mus musculus [14]): 89.4% | Activity (Mus musculus [15]): inactive | Activity (Mus musculus [16]): inactive | Activity (Mus musculus [17]): inactive | Activity (Mus musculus [18]): inactive | Activity (Mus musculus [19]): inactive | Activity (Mus musculus [20]): inactive | Activity (Mus musculus [21]): inactive | Activity (Mus musculus [22]): Non-toxic | Activity (Mus musculus [23]): Non-toxic | Activity (Mus musculus [24]): Non-toxic | Activity (Mus musculus [25]): Non-toxic | Activity (Mus musculus [26]): Non-toxic | Activity (Mus musculus [27]): Non-toxic | Ratio TD50/ED50 (Rattus norvegicus [28]): >30.4 | Activity (Rattus norvegicus [29]): Non-toxic | ED50 (Rattus norvegicus [30]): 16.4 mg/kg | Activity (Rattus norvegicus [31]): Active | Activity (Rattus norvegicus [32]): Active | Activity (Rattus norvegicus [33]): Active | Activity (Rattus norvegicus [34]): Active
